Experimental findings from ChEMBL document CHEMBL5143736, “Discovery and Optimization of a Synthetic Class of Nectin-4-Targeted CD137 Agonists for Immuno-oncology” (J Med Chem, 2022) are described below.

The subject of data set [1] is PBMC. The experiment in a line: […] activity in human PBMC stimulated with anti-CD3-mediated CD137 expression in cocultured with […] cell line assessed as increase in secretion of IFN gamma incubated for 48 hrs by Luminex assay. Type of data set: functional, cell-based. The settings on record: DDE = dose-dependent effect. In outline: (§1)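 Healthy-donor PBMCs were thawed into R10 medium and cocultured with HT1376 cells at 10:1 effector:target (1×10^5 PBMC:1×10^4 tumor cells per well). Soluble anti-CD3 OKT3 (100 ng/mL) was added on day 0, then compound, 37 °C, 5% CO2. Supernatant IFNγ and IL-2 taken at 24 and 48 h, measured by Luminex. Four-parameter fit, n = 3, repeated in multiple donors.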

Data set [2] has as its system PBMC. The data set can be described thus: […] activity in human PBMC stimulated with anti-CD3-mediated CD137 expression in cocultured with […] cell line assessed as increase in secretion of IL2 incubated for 48 hrs by Luminex assay. Type of data set: functional, cell-based. The settings on record: DDE = dose-dependent effect. The method in brief:
as §1

Data set [3] in a line: Half life in Sprague-Dawley rat at 2 mg/kg, iv by LC/MS/MS analysis. As to conditions: in vivo.
Data set [4] deals with Tumor necrosis factor receptor superfamily member 9 (Homo sapiens, UniProt Q07011). The experiment in a line: Binding affinity to human CD137 assessed as dissociation constant by surface plasmon resonance analysis. The method in brief:
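Biacore T200 SPR, human CD137, 25 °C. Peptide series in PBS/0.05% Tween 20 with 0.5% DMSO: top 500 nM (threefold) or 10 μM (twofold), 6 further dilutions. Flow 90 μL/min, 60 s association, 100–600 s dissociation, glycine pH 2 regeneration. DMSO-corrected and double-referenced; kinetic fit gives ka, kd, KD.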
For orientation: SPR reads the build-up and loss of mass on a sensor chip optically.

Tumor necrosis factor receptor superfamily member 9, sequence (Q07011 whole entry): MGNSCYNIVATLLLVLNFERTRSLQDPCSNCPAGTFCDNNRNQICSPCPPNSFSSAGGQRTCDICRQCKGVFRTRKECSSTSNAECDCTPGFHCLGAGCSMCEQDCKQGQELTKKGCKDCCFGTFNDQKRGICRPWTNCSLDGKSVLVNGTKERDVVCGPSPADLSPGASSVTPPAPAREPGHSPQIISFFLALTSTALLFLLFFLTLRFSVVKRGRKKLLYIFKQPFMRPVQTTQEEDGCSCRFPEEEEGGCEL

For orientation: half-life means how long it takes for the measured level to halve. A high value points to slow decline. `CCCC[C@@H]1NC(=O)[C@H](Cc2ccc(O)cc2)NC(=O)[C@@H]2CCCN2C(=O)[C@H](CC(=O)O)NC(=O)[C@H](C)NC(=O)[C@H](Cc2ccccc2)NC(=O)[C@@H]2CSCCC(=O)N3CN(CN(C3)C(=O)CCSC[C@@H](C(=O)N[C@@H](CNC(=O)CCc3cn(CCOCCOCCOCCOCCOCCOCCOCCOCCOCCOCCOCCOCCC(=O)NCCC(=O)N(C)CC(=O)N(C)CC(=O)N(C)CC(=O)N(C)CC(=O)N(C)CC(=O)N(C)CC(=O)N(C)CC(=O)N(C)CC(=O)N(C)CC(=O)N(C)CC(=O)N[C@H]4CSCCC(=O)N5CN6CN(C5)C(=O)CCSC[C@H](NC(=O)[C@@H](CC(=O)O)NC(=O)[C@H](Cc5cccc7ccccc57)NC(=O)[C@@H]5CCCN5C4=O)C(=O)N[C@H](CCSC)C(=O)N[C@@H](CCCCNC(=N)N)C(=O)N[C@H](CC(=O)O)C(=O)N[C@@H](Cc4c[nH]c5ccccc45)C(=O)N[C@@H](CO)C(=O)N[C@@H]([C@H](C)O)C(=O)N4CCC[C@H]4C(=O)N4C[C@H](O)C[C@H]4C(=O)N[C@@H](Cc4c[nH]c5ccccc45)C(=O)N[C@H](C(N)=O)CSCCC6=O)nn3)C(N)=O)NC1=O)C(=O)CCSC[C@H](NC(C)=O)C(=O)N[C@@H](CC(C)(C)C)C(=O)N1CCC[C@H]1C(=O)N[C@@H](CCC(=O)O)C(=O)N[C@@H](C)C(=O)N1CCC[C@H]1C(=O)N[C@@H](Cc1ccc(O)cc1)C(=O)N2`: the Activity result in data set [1] and in data set [2] was “Dde” each time. The same compound gave a half-life in data set [3] of 21.6 min.
What is called Kd is the equilibrium constant for the complex coming apart. In the case of `CCCC[C@@H]1NC(=O)[C@H](Cc2ccc(O)cc2)NC(=O)[C@@H]2CCCN2C(=O)[C@H](CCC(=O)O)NC(=O)[C@H](C)NC(=O)[C@H](Cc2ccccc2)NC(=O)[C@@H]2CSCCC(=O)N3CN(CN(C3)C(=O)CCSC[C@H](NC(C)=O)C(=O)N[C@@H](CC(C)(C)C)C(=O)N3CCC[C@H]3C(=O)N[C@@H](CCC(=O)O)C(=O)N[C@H](CCCCNC(=O)CCc3cn(CCOCCOCCOCCOCCOCCC(=O)N[C@H]4CSCCC(=O)N5CN6CN(C5)C(=O)CCSC[C@H](NC(=O)[C@@H](CC(=O)O)NC(=O)[C@H](Cc5cccc7ccccc57)NC(=O)[C@@H]5CCCN5C4=O)C(=O)N[C@@H](CCSC)C(=O)N[C@@H](CCCCNC(=N)N)C(=O)N[C@@H](CC(=O)O)C(=O)N[C@@H](Cc4c[nH]c5ccccc45)C(=O)N[C@@H](CO)C(=O)N[C@@H]([C@@H](C)O)C(=O)N4CCC[C@H]4C(=O)N4C[C@H](O)C[C@H]4C(=O)N[C@@H](Cc4c[nH]c5ccccc45)C(=O)N[C@H](C(N)=O)CSCCC6=O)nn3)C(=O)N3CCC[C@H]3C(=O)N[C@@H](Cc3ccc(O)cc3)C(=O)N2)C(=O)CCSC[C@@H](C(N)=O)NC1=O`, the Kd in data set [4] came out at 2370 nM.
Compound `CCCC[C@@H]1NC(=O)[C@H](Cc2ccc(O)cc2)NC(=O)[C@@H]2CCCN2C(=O)[C@H](CC(=O)O)NC(=O)[C@H](C)NC(=O)[C@H](Cc2ccccc2)NC(=O)[C@@H]2CSCCC(=O)N3CN(CN(C3)C(=O)CCSC[C@@H](C(=O)N[C@@H](CNC(=O)CCOCCOCCOCCOCCOCCn3cc(CCC(=O)N[C@H]4CSCCC(=O)N5CN6CN(C5)C(=O)CCSC[C@H](NC(=O)[C@@H](CC(=O)O)NC(=O)[C@H](Cc5cccc7ccccc57)NC(=O)[C@@H]5CCCN5C4=O)C(=O)N[C@@H](CCSC)C(=O)N[C@@H](CCCCNC(=N)N)C(=O)N[C@@H](CC(=O)O)C(=O)N[C@@H](Cc4c[nH]c5ccccc45)C(=O)N[C@@H](CO)C(=O)N[C@@H]([C@@H](C)O)C(=O)N4CCC[C@H]4C(=O)N4C[C@H](O)C[C@H]4C(=O)N[C@@H](Cc4c[nH]c5ccccc45)C(=O)N[C@H](C(N)=O)CSCCC6=O)nn3)C(N)=O)NC1=O)C(=O)CCSC[C@H](NC(C)=O)C(=O)N[C@@H](CC(C)(C)C)C(=O)N1CCC[C@H]1C(=O)N[C@@H](CCC(=O)O)C(=O)N[C@H](C)C(=O)N1CCC[C@H]1C(=O)N[C@@H](Cc1ccc(O)cc1)C(=O)N2` had a half-life in data set [3] of 57.6 min.
